Converted amounts (≈) assume the structure as drawn.
Experiments:
Assay type in all cases: functional
Aspergillus fumigatus [1] = assay: Antifungal activity against Aspergillus fumigatus NCIM 902 at MIC after 3 to 4 days by agar well diffusion method
Summary of the method: (§1)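 Sabouraud agar (peptone, D-glucose, agar; pH 5.7) seeded with spore suspension made by transferring a loopful of fungus to 3 mL normal saline. Excess decanted, plates dried 1 h at 37 °C. Compounds in DMSO at MIC added to punched wells; DMSO control. Triplicate plates kept 3–4 days at 37 °C.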

Staphylococcus aureus [2] = assay: Antibacterial activity against Staphylococcus aureus ATCC 25923 after 16 to 18 hrs by serial plate dilution method
Summary of the method: (§2)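 Drug serially diluted in Mueller–Hinton broth in tubes, adjusted to pH 5.0 with phosphate buffer. Inoculated with standardized bacterial suspension and incubated 16–18 h at 37 °C. MIC taken as lowest concentration with no visible growth.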

Escherichia coli [3] = assay: Antibacterial activity against Escherichia coli ATCC 25922 after 16 to 18 hrs by serial plate dilution method; summary of the method: as §2
Pseudomonas aeruginosa [4] = assay: Antibacterial activity against Pseudomonas aeruginosa ATCC 27853 after 16 to 18 hrs by serial plate dilution method; summary of the method: as §2
Klebsiella pneumoniae [5] = assay: Antibacterial activity against recultured Klebsiella pneumoniae after 16 to 18 hrs by serial plate dilution method; summary of the method: as §2
Staphylococcus aureus [6] = assay: Antibacterial activity against Staphylococcus aureus ATCC 25923 at MIC after 3 to 4 days by agar well diffusion method
Escherichia coli [7] = assay: Antibacterial activity against Escherichia coli ATCC 25922 at MIC after 3 to 4 days by agar well diffusion method
Pseudomonas aeruginosa [8] = assay: Antibacterial activity against Pseudomonas aeruginosa ATCC 27853 at MIC after 3 to 4 days by agar well diffusion method
Klebsiella pneumoniae [9] = assay: Antibacterial activity against recultured Klebsiella pneumoniae at MIC after 3 to 4 days by agar well diffusion method
Talaromyces marneffei [10] = assay: Antifungal activity against recultured Penicillium marneffei by serial plate dilution method
[11] = system: Trichophyton mentagrophytes; assay: Antifungal activity against recultured Trichophyton mentagrophytes by serial plate dilution method
Aspergillus flavus [12] = assay: Antifungal activity against Aspergillus flavus NCIM 524 by serial plate dilution method
Aspergillus fumigatus [13] = assay: Antifungal activity against Aspergillus fumigatus NCIM 902 by serial plate dilution method
Talaromyces marneffei [14] = assay: Antifungal activity against recultured Penicillium marneffei at MIC after 3 to 4 days by agar well diffusion method; summary of the method: as §1
[15] = system: Trichophyton mentagrophytes; assay: Antifungal activity against recultured Trichophyton mentagrophytes at MIC after 3 to 4 days by agar well diffusion method; summary of the method: as §1
Aspergillus flavus [16] = assay: Antifungal activity against Aspergillus flavus NCIM 524 at MIC after 3 to 4 days by agar well diffusion method; summary of the method: as §1

| MIC (Staphylococcus aureus [2]) | MIC (Escherichia coli [3]) | MIC (Pseudomonas aeruginosa [4]) | MIC (Klebsiella pneumoniae [5]) | MIC (Talaromyces marneffei [10]) | MIC [11] | MIC (Aspergillus flavus [12]) | MIC (Aspergillus fumigatus [13]) | Compound | inhibition zone (IZ) (Aspergillus fumigatus [1]) | inhibition zone (IZ) (Staphylococcus aureus [6]) | inhibition zone (IZ) (Escherichia coli [7]) | inhibition zone (IZ) (Pseudomonas aeruginosa [8]) | inhibition zone (IZ) (Klebsiella pneumoniae [9]) | inhibition zone (IZ) (Talaromyces marneffei [14]) | inhibition zone (IZ) [15] | inhibition zone (IZ) (Aspergillus flavus [16]) |
| --- | --- | --- | --- | --- | --- | --- | --- | --- | --- | --- | --- | --- | --- | --- | --- | --- |
| 6.25 µg/mL (≈ 16.9 µM) | 6.25 µg/mL (≈ 16.9 µM) | 6.25 µg/mL (≈ 16.9 µM) | 6.25 µg/mL (≈ 16.9 µM) | 6.25 µg/mL (≈ 16.9 µM) | 6.25 µg/mL (≈ 16.9 µM) | 6.25 µg/mL (≈ 16.9 µM) | 6.25 µg/mL (≈ 16.9 µM) | COCCn1c(S)nnc1-c1cnc2c(C(F)(F)F)cccc2c1O | 16 mm | 16 mm | 20 mm | 16 mm | 16 mm | 16 mm | 20 mm | 16 mm |
| 50 µg/mL (≈ 124 µM) | 50 µg/mL (≈ 124 µM) | 50 µg/mL (≈ 124 µM) | 50 µg/mL (≈ 124 µM) | 50 µg/mL (≈ 124 µM) | 50 µg/mL (≈ 124 µM) | 50 µg/mL (≈ 124 µM) | 50 µg/mL (≈ 124 µM) | Oc1c(-c2nnc(S)n2Cc2ccccc2)cnc2c(C(F)(F)F)cccc12 | <10 mm | <10 mm | <10 mm | <10 mm | <10 mm | <10 mm | <10 mm | <10 mm |
| 6.25 µg/mL (≈ 12.6 µM) | 6.25 µg/mL (≈ 12.6 µM) | 50 µg/mL (≈ 101 µM) | 50 µg/mL (≈ 101 µM) | 50 µg/mL (≈ 101 µM) | 50 µg/mL (≈ 101 µM) | 50 µg/mL (≈ 101 µM) | 50 µg/mL (≈ 101 µM) | COCCn1c(S)nnc1-c1cnc2c(C(F)(F)F)cccc2c1N1CCC(CCCO)CC1 | <10 mm | 16 mm | 20 mm | <10 mm | <10 mm | <10 mm | <10 mm | <10 mm |
| 12.5 µg/mL (≈ 32.2 µM) | 6.25 µg/mL (≈ 16.1 µM) | 12.5 µg/mL (≈ 32.2 µM) | 12.5 µg/mL (≈ 32.2 µM) | 12.5 µg/mL (≈ 32.2 µM) | 12.5 µg/mL (≈ 32.2 µM) | 12.5 µg/mL (≈ 32.2 µM) | 12.5 µg/mL (≈ 32.2 µM) | COCCn1c(S)nnc1-c1cnc2c(C(F)(F)F)cccc2c1Cl | 10 mm | 10 mm | 16 mm | 10 mm | 12 mm | 10 mm | 10 mm | 10 mm |
| 50 µg/mL (≈ 100 µM) | 6.25 µg/mL (≈ 12.5 µM) | 50 µg/mL (≈ 100 µM) | 50 µg/mL (≈ 100 µM) | 50 µg/mL (≈ 100 µM) | 50 µg/mL (≈ 100 µM) | 50 µg/mL (≈ 100 µM) | 50 µg/mL (≈ 100 µM) | CC(C)N1CCN(c2c(-c3nnc(S)n3-c3ccccc3)cnc3c(C(F)(F)F)cccc23)CC1 | <10 mm | <10 mm | 20 mm | <10 mm | <10 mm | <10 mm | <10 mm | <10 mm |
| 6.25 µg/mL (≈ 13.3 µM) | 6.25 µg/mL (≈ 13.3 µM) | 6.25 µg/mL (≈ 13.3 µM) | 6.25 µg/mL (≈ 13.3 µM) | 6.25 µg/mL (≈ 13.3 µM) | 6.25 µg/mL (≈ 13.3 µM) | 6.25 µg/mL (≈ 13.3 µM) | 6.25 µg/mL (≈ 13.3 µM) | CC(C)(C)CCNc1c(-c2nnc(S)n2-c2ccccc2)cnc2c(C(F)(F)F)cccc12 | 16 mm | 16 mm | 20 mm | 16 mm | 16 mm | 16 mm | 20 mm | 16 mm |
| 6.25 µg/mL (≈ 14.2 µM) | 6.25 µg/mL (≈ 14.2 µM) | 6.25 µg/mL (≈ 14.2 µM) | 6.25 µg/mL (≈ 14.2 µM) | 6.25 µg/mL (≈ 14.2 µM) | 6.25 µg/mL (≈ 14.2 µM) | 6.25 µg/mL (≈ 14.2 µM) | 6.25 µg/mL (≈ 14.2 µM) | COCCn1c(S)nnc1-c1cnc2c(C(F)(F)F)cccc2c1N1CCOCC1 | 16 mm | 16 mm | 20 mm | 16 mm | 16 mm | 16 mm | 20 mm | 16 mm |
| 50 µg/mL (≈ 96 µM) | 6.25 µg/mL (≈ 12 µM) | 50 µg/mL (≈ 96 µM) | 50 µg/mL (≈ 96 µM) | 50 µg/mL (≈ 96 µM) | 6.25 µg/mL (≈ 12 µM) | 50 µg/mL (≈ 96 µM) | 50 µg/mL (≈ 96 µM) | COCCn1c(S)nnc1-c1cnc2c(C(F)(F)F)cccc2c1N1CCN(C2CCCCC2)CC1 | <10 mm | <10 mm | 20 mm | <10 mm | <10 mm | <10 mm | 20 mm | <10 mm |
| 6.25 µg/mL (≈ 15.3 µM) | 6.25 µg/mL (≈ 15.3 µM) | 6.25 µg/mL (≈ 15.3 µM) | 6.25 µg/mL (≈ 15.3 µM) | 6.25 µg/mL (≈ 15.3 µM) | 6.25 µg/mL (≈ 15.3 µM) | 6.25 µg/mL (≈ 15.3 µM) | 6.25 µg/mL (≈ 15.3 µM) | COCCn1c(S)nnc1-c1cnc2c(C(F)(F)F)cccc2c1NC1CC1 | 16 mm | 16 mm | 20 mm | 16 mm | 16 mm | 16 mm | 20 mm | 16 mm |
| 50 µg/mL (≈ 92.8 µM) | 6.25 µg/mL (≈ 11.6 µM) | 50 µg/mL (≈ 92.8 µM) | 50 µg/mL (≈ 92.8 µM) | 50 µg/mL (≈ 92.8 µM) | 50 µg/mL (≈ 92.8 µM) | 50 µg/mL (≈ 92.8 µM) | 50 µg/mL (≈ 92.8 µM) | FC(F)(F)c1cccc2c(N3CCN(C4CCCCC4)CC3)c(-c3nnc(S)n3-c3ccccc3)cnc12 | <10 mm | <10 mm | 20 mm | <10 mm | <10 mm | <10 mm | <10 mm | <10 mm |
| 12.5 µg/mL (≈ 25.8 µM) | 12.5 µg/mL (≈ 25.8 µM) | 12.5 µg/mL (≈ 25.8 µM) | 12.5 µg/mL (≈ 25.8 µM) | 12.5 µg/mL (≈ 25.8 µM) | 12.5 µg/mL (≈ 25.8 µM) | 12.5 µg/mL (≈ 25.8 µM) | 12.5 µg/mL (≈ 25.8 µM) | FC(F)(F)c1cccc2c(NC3CCCCC3)c(-c3nnc(S)n3Cc3ccccc3)cnc12 | 10 mm | 10 mm | 16 mm | 10 mm | 12 mm | 10 mm | 16 mm | 10 mm |
| 6.25 µg/mL (≈ 14.6 µM) | 6.25 µg/mL (≈ 14.6 µM) | 6.25 µg/mL (≈ 14.6 µM) | 6.25 µg/mL (≈ 14.6 µM) | 6.25 µg/mL (≈ 14.6 µM) | 6.25 µg/mL (≈ 14.6 µM) | 6.25 µg/mL (≈ 14.6 µM) | 6.25 µg/mL (≈ 14.6 µM) | FC(F)(F)c1cccc2c(NC3CC3)c(-c3nnc(S)n3-c3ccccc3)cnc12 | 16 mm | 16 mm | 20 mm | 16 mm | 16 mm | 16 mm | 20 mm | 16 mm |

| Compound | MIC (Staphylococcus aureus [2]) | MIC (Escherichia coli [3]) | MIC (Pseudomonas aeruginosa [4]) | MIC (Klebsiella pneumoniae [5]) | MIC (Talaromyces marneffei [10]) | MIC [11] | MIC (Aspergillus flavus [12]) | MIC (Aspergillus fumigatus [13]) | inhibition zone (IZ) (Aspergillus fumigatus [1]) | inhibition zone (IZ) (Staphylococcus aureus [6]) | inhibition zone (IZ) (Escherichia coli [7]) | inhibition zone (IZ) (Pseudomonas aeruginosa [8]) | inhibition zone (IZ) (Klebsiella pneumoniae [9]) | inhibition zone (IZ) (Talaromyces marneffei [14]) | inhibition zone (IZ) [15] | inhibition zone (IZ) (Aspergillus flavus [16]) |
| --- | --- | --- | --- | --- | --- | --- | --- | --- | --- | --- | --- | --- | --- | --- | --- | --- |
| O=C(O)c1cn(C2CC2)c2cc(N3CCNCC3)c(F)cc2c1=O [CIPROFLOXACIN] |  |  |  | 6.25 µg/mL (≈ 18.9 µM) |  |  |  |  |  | 22 mm | 30 mm | 25 mm | 23 mm |  |  |  |
